In ChEMBL document CHEMBL1275526, “Differential azole antifungal efficacies contrasted using a Saccharomyces cerevisiae strain humanized for sterol 14 alpha-demethylase at the homologous locus” (2008):
In brackets after ≈: the same amount, converted by molar mass.

Tests used:
Format in all cases: functional
Saccharomyces cerevisiae [1] = assay: Antifungal activity against Saccharomyces cerevisiae BY4741 harboring human CYP51 assessed as growth rate at 0.5 ug/ml (reference value: 0.157%); details: at 0.5 µg/mL
Saccharomyces cerevisiae [2] = assay: Antifungal activity against Saccharomyces cerevisiae BY4741 harboring human CYP51 by broth microdilution method
Outline: (§1)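 Adapted CLSI M-27A broth microdilution for S. cerevisiae, run in triplicate. Overnight cultures were diluted in YM, pH 7.0, to 2.5 x 10^3 cells/ml, with drug diluted in YM over 0 to 16 or 0 to 128 µg/ml depending on azole. Plates were incubated 48 h at 30°C. MIC was the concentration giving 80% growth inhibition.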

Saccharomyces cerevisiae [3] = assay: Antifungal activity against wild-type Saccharomyces cerevisiae BY4741 by broth microdilution method; outline: as §1
Saccharomyces cerevisiae [4] = assay: Antifungal activity against Saccharomyces cerevisiae BY4741 harboring human CYP51 assessed as growth rate at 1 ug/ml (reference value: 0.157%); details: at 1 µg/mL
Saccharomyces cerevisiae [5] = assay: Antifungal activity against Saccharomyces cerevisiae BY4741 assessed as growth rate at 1 ug/ml (reference value: 0.144%)
Saccharomyces cerevisiae [6] = assay: Antifungal activity against Saccharomyces cerevisiae BY4741 assessed as growth rate at 0.5 ug/ml (reference value: 0.144%)
Saccharomyces cerevisiae [7] = assay: Antifungal activity against Saccharomyces cerevisiae BY4741 assessed as growth rate at 2 ug/ml (reference value: 0.144%)
Saccharomyces cerevisiae [8] = assay: Antifungal activity against Saccharomyces cerevisiae BY4741 harboring human CYP51 assessed as growth rate at 2 ug/ml (reference value: 0.157%); details: at 2 µg/mL
Saccharomyces cerevisiae [9] = assay: Antifungal activity against Saccharomyces cerevisiae BY4741 assessed as growth rate at 16 ug/ml (reference value: 0.144%)
Saccharomyces cerevisiae [10] = assay: Antifungal activity against Saccharomyces cerevisiae BY4741 harboring human CYP51 assessed as growth rate at 16 ug/ml (reference value: 0.157%); details: at 16 µg/mL
Saccharomyces cerevisiae [11] = assay: Antifungal activity against wild-type Saccharomyces cerevisiae BY4741 assessed as accumulation of 14-alpha-methylergosta-8,24(28)-dien-3beta-6alpha-diol at 16 ug/ml
Saccharomyces cerevisiae [12] = assay: Antifungal activity against Saccharomyces cerevisiae BY4741 assessed as growth rate at 8 ug/ml (reference value: 0.144%)
Saccharomyces cerevisiae [13] = assay: Antifungal activity against Saccharomyces cerevisiae BY4741 harboring human CYP51 assessed as accumulation of 14-alpha-methylergosta-8,24(28)-dien-3beta-6alpha-diol at 16 ug/ml
Saccharomyces cerevisiae [14] = assay: Antifungal activity against wild-type Saccharomyces cerevisiae BY4741 assessed as accumulation of lanosterol at 16 ug/ml (reference value: 17+/- 1.22 %)
Saccharomyces cerevisiae [15] = assay: Antifungal activity against Saccharomyces cerevisiae BY4741 harboring human CYP51 assessed as accumulation of lanosterol at 16 ug/ml (reference value: 23+/- 1.08 %)
Saccharomyces cerevisiae [16] = assay: Antifungal activity against Saccharomyces cerevisiae BY4741 harboring human CYP51 assessed as growth rate at 8 ug/ml (reference value: 0.157%); details: at 8 µg/mL
Saccharomyces cerevisiae [17] = assay: Antifungal activity against Saccharomyces cerevisiae BY4741 harboring human CYP51 assessed as accumulation of ergosterol at 16 ug/ml (reference value: 54+/- 0.82 %)
Saccharomyces cerevisiae [18] = assay: Antifungal activity against Saccharomyces cerevisiae BY4741 assessed as growth rate at 4 ug/ml (reference value: 0.144%)
Saccharomyces cerevisiae [19] = assay: Antifungal activity against Saccharomyces cerevisiae BY4741 harboring human CYP51 assessed as growth rate at 4 ug/ml (reference value: 0.157%); details: at 4 µg/mL
Saccharomyces cerevisiae [20] = assay: Antifungal activity against Saccharomyces cerevisiae BY4741 harboring human CYP51 assessed as accumulation of 14-alpha-methylergosta-8,24(28)-dien-3beta-6alpha-diol at 8 ug/ml
Saccharomyces cerevisiae [21] = assay: Antifungal activity against wild-type Saccharomyces cerevisiae BY4741 assessed as accumulation of ergosterol at 8 ug/ml (reference value: 57+/- 1.00 %)
Saccharomyces cerevisiae [22] = assay: Antifungal activity against wild-type Saccharomyces cerevisiae BY4741 assessed as accumulation of 14-alpha-methylergosta-8,24(28)-dien-3beta-6alpha-diol at 8 ug/ml
Saccharomyces cerevisiae [23] = assay: Antifungal activity against wild-type Saccharomyces cerevisiae BY4741 assessed as accumulation of lanosterol at 8 ug/ml (reference value: 17+/- 1.22 %)
Saccharomyces cerevisiae [24] = assay: Antifungal activity against Saccharomyces cerevisiae BY4741 harboring human CYP51 assessed as accumulation of ergosterol at 8 ug/ml (reference value: 54+/- 0.82 %)
Saccharomyces cerevisiae [25] = assay: Antifungal activity against Saccharomyces cerevisiae BY4741 harboring human CYP51 assessed as accumulation of ergosterol at 4 ug/ml (reference value: 54+/- 0.82 %)
Saccharomyces cerevisiae [26] = assay: Antifungal activity against Saccharomyces cerevisiae BY4741 harboring human CYP51 assessed as accumulation of 14-alpha-methylergosta-8,24(28)-dien-3beta-6alpha-diol at 4 ug/ml
Saccharomyces cerevisiae [27] = assay: Antifungal activity against wild-type Saccharomyces cerevisiae BY4741 assessed as accumulation of lanosterol at 4 ug/ml (reference value: 17+/- 1.22 %)
Saccharomyces cerevisiae [28] = assay: Antifungal activity against wild-type Saccharomyces cerevisiae BY4741 assessed as accumulation of 14-alpha-methylergosta-8,24(28)-dien-3beta-6alpha-diol at 4 ug/ml
Saccharomyces cerevisiae [29] = assay: Antifungal activity against wild-type Saccharomyces cerevisiae BY4741 assessed as accumulation of ergosterol at 4 ug/ml (reference value: 57+/- 1.00 %)
Saccharomyces cerevisiae [30] = assay: Antifungal activity against Saccharomyces cerevisiae BY4741 harboring human CYP51 assessed as accumulation of lanosterol at 4 ug/ml (reference value: 23+/- 1.08 %)
Saccharomyces cerevisiae [31] = assay: Antifungal activity against Saccharomyces cerevisiae BY4741 harboring human CYP51 assessed as growth rate at 0.25 ug/ml (reference value: 0.157%); details: at 0.25 µg/mL
Saccharomyces cerevisiae [32] = assay: Antifungal activity against Saccharomyces cerevisiae BY4741 assessed as growth rate at 0.25 ug/ml (reference value: 0.144%)
Saccharomyces cerevisiae [33] = assay: Antifungal activity against Saccharomyces cerevisiae BY4741 harboring human CYP51 assessed as accumulation of 14-alpha-methylergosta-8,24(28)-dien-3beta-6alpha-diol at 0.25 ug/ml
Saccharomyces cerevisiae [34] = assay: Antifungal activity against Saccharomyces cerevisiae BY4741 harboring human CYP51 assessed as accumulation of lanosterol at 0.25 ug/ml (reference value: 23+/- 1.08 %)
Saccharomyces cerevisiae [35] = assay: Antifungal activity against Saccharomyces cerevisiae BY4741 assessed as growth rate at 0.125 ug/ml (reference value: 0.144%)
Saccharomyces cerevisiae [36] = assay: Antifungal activity against wild-type Saccharomyces cerevisiae BY4741 assessed as accumulation of ergosterol at 0.25 ug/ml (reference value: 57+/- 1.00 %)
Saccharomyces cerevisiae [37] = assay: Antifungal activity against wild-type Saccharomyces cerevisiae BY4741 assessed as accumulation of 14-alpha-methylergosta-8,24(28)-dien-3beta-6alpha-diol at 0.25 ug/ml
Saccharomyces cerevisiae [38] = assay: Antifungal activity against wild-type Saccharomyces cerevisiae BY4741 assessed as accumulation of lanosterol at 0.25 ug/ml (reference value: 17+/- 1.22 %)
Saccharomyces cerevisiae [39] = assay: Antifungal activity against Saccharomyces cerevisiae BY4741 harboring human CYP51 assessed as growth rate at 0.125 ug/ml (reference value: 0.157%); details: at 0.125 µg/mL
Saccharomyces cerevisiae [40] = assay: Antifungal activity against Saccharomyces cerevisiae BY4741 harboring human CYP51 assessed as accumulation of ergosterol at 0.25 ug/ml (reference value: 54+/- 0.82 %)

Row | SMILES | Activity (Saccharomyces cerevisiae [1]) | MIC (Saccharomyces cerevisiae [2]) | MIC (Saccharomyces cerevisiae [3]) | Activity (Saccharomyces cerevisiae [4]) | Activity (Saccharomyces cerevisiae [5]) | Activity (Saccharomyces cerevisiae [6]) | Activity (Saccharomyces cerevisiae [7]) | Activity (Saccharomyces cerevisiae [8]) | Activity (Saccharomyces cerevisiae [9]) | Activity (Saccharomyces cerevisiae [10]) | Activity (Saccharomyces cerevisiae [12]) | Activity (Saccharomyces cerevisiae [16]) | Activity (Saccharomyces cerevisiae [18]) | Activity (Saccharomyces cerevisiae [19]) | also measured
1 | Clc1ccccc1C(c1ccccc1)(c1ccccc1)n1ccnc1 [CLOTRIMAZOLE] | 0.162% | 8 µg/mL (≈ 23.2 µM) | 8 µg/mL (≈ 23.2 µM) | 0.173% | 0.123% | 0.11% | 0.088% | 0.169% |  |  |  |  |  |  | 
2 | Clc1ccc(COC(Cn2ccnc2)c2ccc(Cl)cc2Cl)cc1 (stereo not drawn) [ECONAZOLE] |  | 8 µg/mL (≈ 21 µM) | 8 µg/mL (≈ 21 µM) | 0.157% | 0.084% |  |  |  |  |  |  |  |  |  | 
3 | OC(Cn1cncn1)(Cn1cncn1)c1ccc(F)cc1F [FLUCONAZOLE] |  | > 128 µg/mL | 8 µg/mL (≈ 26.1 µM) |  |  |  |  |  | 0.03% | 0.171% | 0.036% | 0.16% |  |  | Activity (Saccharomyces cerevisiae [11]): 29%; Activity (Saccharomyces cerevisiae [13]): 6%; Activity (Saccharomyces cerevisiae [14]): 42%; Activity (Saccharomyces cerevisiae [15]): 24%; Activity (Saccharomyces cerevisiae [17]): 46%
4 | CCC(C)n1ncn(-c2ccc(N3CCN(c4ccc(OCC5COC(Cn6cncn6)(c6ccc(Cl)cc6Cl)O5)cc4)CC3)cc2)c1=O (stereo not drawn) [ITRACONAZOLE] | 0.166% | > 128 µg/mL | 1 µg/mL (≈ 1.42 µM) | 0.176% | 0.042% | 0.042% | 0.044% | 0.17% | 0.035% | 0.136% | 0.036% | 0.164% | 0.039% | 0.136% | Activity (Saccharomyces cerevisiae [20]): 5%; Activity (Saccharomyces cerevisiae [21]): 6%; Activity (Saccharomyces cerevisiae [22]): 24%; Activity (Saccharomyces cerevisiae [23]): 42%; Activity (Saccharomyces cerevisiae [24]): 52%
5 | CC(=O)N1CCN(c2ccc(OCC3COC(Cn4ccnc4)(c4ccc(Cl)cc4Cl)O3)cc2)CC1 (stereo not drawn) [KETOCONAZOLE] |  | 8 µg/mL (≈ 15.1 µM) | 1 µg/mL (≈ 1.88 µM) |  |  |  | 0.088% | 0.188% |  |  | 0.039% | 0.119% | 0.06% | 0.204% | Activity (Saccharomyces cerevisiae [25]): 51%; Activity (Saccharomyces cerevisiae [26]): 7%; Activity (Saccharomyces cerevisiae [27]): 35%; Activity (Saccharomyces cerevisiae [28]): 19%; Activity (Saccharomyces cerevisiae [29]): 12%; Activity (Saccharomyces cerevisiae [30]): 27%
6 | Clc1ccc(COC(Cn2ccnc2)c2ccc(Cl)cc2Cl)c(Cl)c1 (stereo not drawn) [MICONAZOLE] | 0.174% | 8 µg/mL (≈ 19.2 µM) | 8 µg/mL (≈ 19.2 µM) | 0.141% | 0.034% | 0.024% | 0.023% | 0.167% |  |  |  |  |  |  | 
7 | C[C@@H](c1ncncc1F)[C@](O)(Cn1cncn1)c1ccc(F)cc1F [VORICONAZOLE] | 0.153% | > 128 µg/mL | 0.125 µg/mL (≈ 0.358 µM) | 0.156% | 0.039% | 0.046% | 0.051% | 0.154% | 0.039% | 0.159% | 0.043% | 0.168% | 0.043% | 0.154% | Activity (Saccharomyces cerevisiae [31]): 0.159%; Activity (Saccharomyces cerevisiae [32]): 0.046%; Activity (Saccharomyces cerevisiae [33]): 4%; Activity (Saccharomyces cerevisiae [34]): 27%; Activity (Saccharomyces cerevisiae [35]): 0.057%; Activity (Saccharomyces cerevisiae [36]): 10%; Activity (Saccharomyces cerevisiae [37]): 24%; Activity (Saccharomyces cerevisiae [38]): 35%; Activity (Saccharomyces cerevisiae [39]): 0.157%; Activity (Saccharomyces cerevisiae [40]): 49%
